Assay results taken from ChEMBL document CHEMBL2146396, “Design, synthesis and evaluation of novel metalloproteinase inhibitors based on L-tyrosine scaffold” (Bioorg Med Chem, 2012).

Assays:
Histone deacetylase 8 = molecular target: T1, Histone deacetylase 8 (Homo sapiens, UniProt Q9BY41); assay: Inhibition of HDAC8 after 45 mins by microplate fluorometric analysis
T1 sequence (Q9BY41 whole entry): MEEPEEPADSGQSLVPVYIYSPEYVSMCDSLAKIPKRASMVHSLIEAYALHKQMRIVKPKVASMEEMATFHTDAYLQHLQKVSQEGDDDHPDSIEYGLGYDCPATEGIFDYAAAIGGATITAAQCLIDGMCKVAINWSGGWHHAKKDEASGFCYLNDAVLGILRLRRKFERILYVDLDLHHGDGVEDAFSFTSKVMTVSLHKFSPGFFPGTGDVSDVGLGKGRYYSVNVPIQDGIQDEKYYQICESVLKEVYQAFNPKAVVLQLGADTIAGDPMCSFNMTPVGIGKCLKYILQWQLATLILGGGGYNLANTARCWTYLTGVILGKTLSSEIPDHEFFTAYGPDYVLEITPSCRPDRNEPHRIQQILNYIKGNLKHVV

[1] = molecular target: 72 kDa type IV collagenase (Homo sapiens, UniProt P08253); assay: Inhibition of MMP2 using BML-P125-9090 as substrate after 30 mins by microplate reader analysis
How it was run: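 Colorimetric kit assay. Enzyme and inhibitor were preincubated 30 min at 37 °C in assay buffer equilibrated to 37 °C. Substrate was then added to start the reaction. A412 was read continuously at 1 min intervals for 10 min. IC50 was derived from the readings.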

Sequence of 72 kDa type IV collagenase (P08253 whole entry): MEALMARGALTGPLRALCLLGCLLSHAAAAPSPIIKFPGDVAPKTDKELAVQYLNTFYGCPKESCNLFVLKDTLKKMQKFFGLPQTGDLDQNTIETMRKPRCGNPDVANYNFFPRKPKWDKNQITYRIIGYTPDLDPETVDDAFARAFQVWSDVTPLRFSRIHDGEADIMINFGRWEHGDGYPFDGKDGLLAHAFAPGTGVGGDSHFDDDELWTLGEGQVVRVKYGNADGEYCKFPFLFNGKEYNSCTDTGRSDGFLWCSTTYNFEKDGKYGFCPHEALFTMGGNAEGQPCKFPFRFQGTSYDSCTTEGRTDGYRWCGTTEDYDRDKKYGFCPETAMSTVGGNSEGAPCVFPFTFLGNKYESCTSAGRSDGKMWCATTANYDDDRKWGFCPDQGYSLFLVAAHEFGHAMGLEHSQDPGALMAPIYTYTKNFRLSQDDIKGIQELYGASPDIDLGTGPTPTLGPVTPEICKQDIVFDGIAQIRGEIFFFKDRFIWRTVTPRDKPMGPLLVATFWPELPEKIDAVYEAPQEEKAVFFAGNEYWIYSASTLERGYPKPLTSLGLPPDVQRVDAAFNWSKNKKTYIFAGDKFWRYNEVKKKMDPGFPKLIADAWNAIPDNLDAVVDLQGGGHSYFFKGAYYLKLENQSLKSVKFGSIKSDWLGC

| SMILES | IC50 (Histone deacetylase 8) [µM] | IC50 [1] [µM] |
| --- | --- | --- |
| Cc1ccc(C(=O)N[C@@H](Cc2ccc(OCCc3ccccc3)cc2)C(=O)O)cc1 | 386 | 4.5 |
| COC(=O)[C@H](Cc1ccc(OCc2ccccc2)cc1)NC(=O)c1ccc(C)cc1 | > 1000 | 83.7 |
| Cc1ccc(C(=O)N[C@@H](Cc2ccc(OCc3ccccc3)cc2)C(=O)O)cc1 | > 1000 | 8.1 |
| COC(=O)[C@H](Cc1ccc(OCc2ccccc2)cc1)NC(C)=O | 872 | 27.6 |
| COC(=O)[C@H](Cc1ccc(OCCc2ccccc2)cc1)NC(C)=O | 825 | 12.5 |
| COC(=O)[C@H](Cc1ccc(OCc2ccccc2)cc1)NC(=O)c1ccccc1 | > 1000 | 67.5 |
| COC(=O)[C@H](Cc1ccc(OCCc2ccccc2)cc1)NC(=O)c1ccccc1 | > 1000 | 74.6 |
| COC(=O)[C@H](Cc1ccc(OCc2ccccc2)cc1)NS(=O)(=O)c1ccc(C)cc1 | > 1000 | 10.7 |
| O=C(N[C@@H](Cc1ccc(OCCc2ccccc2)cc1)C(=O)O)c1ccccc1 | 253 | 7.6 |
| COC(=O)[C@H](Cc1ccc(OCc2ccccc2)cc1)NS(C)(=O)=O | 754 | 17.8 |
| COC(=O)[C@H](Cc1ccc(OCCc2ccccc2)cc1)NC(=O)c1ccc(C)cc1 | > 1000 | 85.5 |
| O=C(N[C@@H](Cc1ccc(OCc2ccccc2)cc1)C(=O)O)c1ccccc1 | 111 | 9.8 |
| COC(=O)[C@H](Cc1ccc(OCCc2ccccc2)cc1)NS(=O)(=O)c1ccc(C)cc1 | 962 | 6.3 |

Now those with a lower IC50 [1], led by results:

| IC50 (Histone deacetylase 8) [µM] | IC50 [1] [µM] | SMILES |
| --- | --- | --- |
| 52.5 | 3.9 | Cc1ccc(C(=O)N[C@@H](Cc2ccc(OCCc3ccccc3)cc2)C(=O)NO)cc1 |
| 3.6 | 0.067 | CS(=O)(=O)N[C@@H](Cc1ccc(OCc2ccccc2)cc1)C(=O)NO |
| > 1000 | 2.4 | COC(=O)[C@H](Cc1ccc(OCCc2ccccc2)cc1)NS(C)(=O)=O |
| 30.7 | 0.46 | Cc1ccc(C(=O)N[C@@H](Cc2ccc(OCc3ccccc3)cc2)C(=O)NO)cc1 |
| > 1000 | 0.27 | Cc1ccc(S(=O)(=O)N[C@@H](Cc2ccc(OCCc3ccccc3)cc2)C(=O)O)cc1 |
| 102 | 0.12 | CS(=O)(=O)N[C@@H](Cc1ccc(OCCc2ccccc2)cc1)C(=O)O |
| 505 | 2.5 | Cc1ccc(S(=O)(=O)N[C@@H](Cc2ccc(OCc3ccccc3)cc2)C(=O)O)cc1 |
| 27.8 | 0.9 | O=C(N[C@@H](Cc1ccc(OCCc2ccccc2)cc1)C(=O)NO)c1ccccc1 |
| 9.3 | 1.7 | O=C(N[C@@H](Cc1ccc(OCc2ccccc2)cc1)C(=O)NO)c1ccccc1 |
| 14.4 | 0.013 | CC(=O)N[C@@H](Cc1ccc(OCCc2ccccc2)cc1)C(=O)NO |
| 47.2 | 1.4 | CS(=O)(=O)N[C@@H](Cc1ccc(OCc2ccccc2)cc1)C(=O)O |
| 9.5 | 0.029 | CS(=O)(=O)N[C@@H](Cc1ccc(OCCc2ccccc2)cc1)C(=O)NO |
| – | 0.014 | COc1ccc(S(=O)(=O)N(CC(=O)NO)CC(C)C)cc1 |
| 5.8 | 0.037 | CC(=O)N[C@@H](Cc1ccc(OCc2ccccc2)cc1)C(=O)NO |
| 36.9 | 3 | CC(=O)N[C@@H](Cc1ccc(OCc2ccccc2)cc1)C(=O)O |
| 42.4 | 0.025 | Cc1ccc(S(=O)(=O)N[C@@H](Cc2ccc(OCc3ccccc3)cc2)C(=O)NO)cc1 |
| 121 | 0.75 | CC(=O)N[C@@H](Cc1ccc(OCCc2ccccc2)cc1)C(=O)O |
| 82.5 | 0.017 | Cc1ccc(S(=O)(=O)N[C@@H](Cc2ccc(OCCc3ccccc3)cc2)C(=O)NO)cc1 |
